pIC50: −log10 of the molar value. Activity calls are given as the source filed them.
Tests used:
[1] = Antioxidant activity assessed as inhibition of pyrogallol autooxidation; assay type: functional; design: concentration or dose not given beside the values; conditions: dose or concentration not given here
Method in brief: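 Pyrogallol autooxidation followed at 420 nm in pH 7.4 TRIS saline (5 mM TRIS, 50 mM NaCl). Compound at 0.5 mM final, from a 50 mM DMSO stock; DMSO alone served as blank. Reaction started with 0.75 mM pyrogallol. Percent inhibition calculated from rates over the first 2 min. Mean of three separate determinations.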

Mus musculus [2] = experiment: Anticonvulsant activity in Swiss mouse assessed as inhibition of ScPTZ-induced seizures at 30 mg/kg, ip after 4 hrs; assay type: functional, organism-based; design: dose 30 mg/kg
Method in brief: (§1)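 Mice dosed ip with compound in methylcellulose at 30, 100 or 300 mg/kg. MES or subcutaneous pentylenetetrazol seizure tests run 30 min and 4 h after dosing, and occasionally at 15 min and 1 h.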

Mus musculus [3] = experiment: Anticonvulsant activity against magnesium deprivation mediated audiogenic seizure in OF1 mouse assessed as duration of latency plus wide running period at 6 mg/kg, ip; assay type: functional; conditions: route intraperitoneal
Mus musculus [4] = experiment: Anticonvulsant activity in Swiss mouse assessed as inhibition of maximal electroshock-induced seizures at 300 mg/kg, ip after 30 mins; assay type: functional, organism-based; design: dose 300 mg/kg
Method in brief: (§2)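 Mice dosed ip with compound in methylcellulose at 30, 100 or 300 mg/kg. MES or subcutaneous pentylenetetrazol seizure tests run 30 min and 4 h after dosing, and occasionally at 15 min and 1 h. Activity scored as the percentage of animals protected, in bands (75–100%, 50–75%, 25–50%, 0–25%, none).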

Mus musculus [5] = experiment: Anticonvulsant activity in Swiss mouse assessed as inhibition of ScPTZ-induced seizures at 300 mg/kg, ip after 30 mins; assay type: functional; design: scale not given: the % may be the effect or the level left; conditions: route intraperitoneal; method in brief: as §2
Mus musculus [6] = experiment: Anticonvulsant activity in Swiss mouse assessed as inhibition of ScPTZ-induced seizures at 100 mg/kg, ip after 15 mins; assay type: functional; design: scale not given: the % may be the effect or the level left; conditions: route intraperitoneal; method in brief: as §2
Mus musculus [7] = experiment: Neurotoxicity in Swiss mouse assessed as inability of animal to maintain on rotarod […], ip after 4 hrs by rotarod test; assay type: toxicity, organism-based; conditions: in vivo
Method in brief: (§3)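 Minimal acute neurotoxicity assessed by rotarod: mouse placed on a 1 inch knurled rod rotating at 6 rpm, at 15 min, 30 min, 1 h or 4 h after ip dosing in methylcellulose. Scored as the percentage of animals toxic, in bands (75–100%, 50–75%, 25–50%, 0–25%, none).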

Mus musculus [8] = experiment: Neurotoxicity in Swiss mouse assessed as inability of animal to maintain on rotarod […], ip after 15 mins by rotarod test; assay type: toxicity, organism-based; conditions: in vivo; method in brief: as §3
Mus musculus [9] = experiment: Antinociceptive activity against thermal-stimulus induced pain reflex in OF1 mouse assessed as maximal possible effect at 30 mg/kg, ip after 45 mins by hot plate assay; assay type: functional; conditions: route intraperitoneal
Method in brief: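 OF1 mice given compound ip 45 min before testing, then placed on a hot plate at 55 ± 1 °C. Latency to a pain reflex (vocalization, paw lick, hindpaw flick or jump) recorded, with a 30 s cut-off. Latencies converted to % maximum possible effect. Mean ± SD, 6 treated vs 6 untreated mice per dose.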

Mus musculus [10] = experiment: Anticonvulsant activity in Swiss mouse assessed as inhibition of ScPTZ-induced seizures at 300 mg/kg, ip after 4 hrs; assay type: functional, organism-based; design: dose 300 mg/kg; method in brief: as §2
Mus musculus [11] = experiment: Anticonvulsant activity in Swiss mouse assessed as inhibition of maximal electroshock-induced seizures at 100 mg/kg, ip after 30 mins; assay type: functional, organism-based; design: dose 100 mg/kg; method in brief: as §2
Mus musculus [12] = experiment: Neurotoxicity in Swiss mouse assessed as inability of animal to maintain on rotarod at 100 mg, ip after 30 mins by rotarod test; assay type: toxicity, organism-based; conditions: in vivo, 0.5 h; method in brief: as §3
Mus musculus [13] = experiment: Neuroprotective activity against ibotenate-induced focal cerebral injury in Swiss mouse assessed as reduction in size of lesions in white matter at 4 ug/kg, ip; assay type: functional; design: scale not given: the % may be the effect or the level left
Method in brief: (§4)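 Swiss mouse pups anesthetized with isoflurane, then given 10 µg ibotenate by stereotaxic injection into the right frontoparietal area as two 1 µl boluses. Compound in DMSO given ip at 4 µg/kg; controls received DMSO ip. Brains fixed 5 days later. Lesion maximal diameter in white and cortical grey matter measured on cresyl-violet-stained serial coronal sections, 15 µm thick. ANOVA with Bonferroni test.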

Mus musculus [14] = experiment: Neuroprotective activity against ibotenate-induced focal cerebral injury in Swiss mouse assessed as reduction in size of lesions in grey matter at 4 ug/kg, ip; assay type: functional; design: scale not given: the % may be the effect or the level left; method in brief: as §4
Mus musculus [15] = experiment: Neurotoxicity in Swiss mouse assessed as inability of animal to maintain on rotarod at 30 mg/kg, ip after 4 hrs by rotarod test; assay type: toxicity, organism-based; conditions: in vivo
Method in brief: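 Minimal acute neurotoxicity assessed by rotarod: mouse placed on a 1 inch knurled rod rotating at 6 rpm, at 15 min, 30 min, 1 h or 4 h after ip dosing in methylcellulose.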

Mus musculus [16] = experiment: Anticonvulsant activity in Swiss mouse assessed as inhibition of ScPTZ-induced seizures at 100 mg/kg, ip after 1 hr; assay type: functional; design: scale not given: the % may be the effect or the level left; conditions: route intraperitoneal; method in brief: as §2
Mus musculus [17] = experiment: Anticonvulsant activity against magnesium deprivation mediated audiogenic seizure in OF1 mouse assessed as duration of recovery at 6 mg/kg, ip; assay type: functional; conditions: route intraperitoneal
Mus musculus [18] = experiment: Antinociceptive activity against thermal-stimulus induced pain reflex in OF1 mouse assessed as maximal possible effect at 60 mg/kg, ip after 45 mins by hot plate assay; conditions: route intraperitoneal
Mus musculus [19] = experiment: Neurotoxicity in Swiss mouse assessed as inability of animal to maintain on rotarod […], ip after 4 hr by rotarod test; assay type: toxicity, organism-based; conditions: in vivo; method in brief: as §3
Mus musculus [20] = experiment: Neurotoxicity in Swiss mouse assessed as inability of animal to maintain on rotarod at 300 mg, ip after 30 mins by rotarod test; assay type: toxicity, organism-based; conditions: in vivo, 0.5 h; method in brief: as §3
Mus musculus [21] = experiment: Anticonvulsant activity in Swiss mouse assessed as inhibition of ScPTZ-induced seizures at 100 mg/kg, ip after 30 mins; assay type: functional, organism-based; design: dose 100 mg/kg; method in brief: as §2
Mus musculus [22] = experiment: Anticonvulsant activity in Swiss mouse assessed as inhibition of maximal electroshock-induced seizures at 30 mg/kg, ip after 4 hrs; assay type: functional, organism-based; design: dose 30 mg/kg; method in brief: as §1
Glutamate NMDA receptor = experiment: Displacement of [3H]TCP from NMDA receptor in rat cerebral cortex
Mus musculus [23] = experiment: Anticonvulsant activity in Swiss mouse assessed as inhibition of ScPTZ-induced seizures at 100 mg/kg, ip after 4 hrs; assay type: functional, organism-based; design: dose 100 mg/kg; method in brief: as §2
Mus musculus [24] = experiment: Anticonvulsant activity in Swiss mouse assessed as inhibition of maximal electroshock-induced seizures at 100 mg/kg, ip after 4 hrs; assay type: functional, organism-based; design: dose 100 mg/kg; method in brief: as §2
Mus musculus [25] = experiment: Toxicity in OF1 mouse assessed as rectal temperature at 30 mg/kg; assay type: organism-based; design: dose 30 mg/kg; conditions: in vivo
Method in brief: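 Rectal temperature measured in mice given 30 mg/kg ip, 1 hr before testing.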

Mus musculus [26] = species on record: Mus musculus; experiment: Anticonvulsant activity in OF1 mouse assessed as protection against NMDA-induced seizures; assay type: functional
Method in brief: (§5)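 Normally fed OF1 mice. Compound given ip 1 hr before ip NMDA (137 mg/kg). Protection scored as no seizures over 4 hours after NMDA and no death within 48 hours. […] At 49 mg/kg, the read-out was the NMDA seizure threshold.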

Mus musculus [27] = experiment: Anticonvulsant activity in OF1 mouse assessed as protection against NMDA-induced seizures at 49 mg/kg,; assay type: functional; method in brief: as §5
Mus musculus [28] = experiment: Neurotoxicity in Swiss mouse assessed as inability of animal to maintain on rotarod […], ip after 1 hr by rotarod test; assay type: toxicity, organism-based; conditions: in vivo; method in brief: as §3
Mus musculus [29] = experiment: Anticonvulsant activity in Swiss mouse assessed as inhibition of maximal electroshock-induced seizures at 30 mg/kg, ip after 30 mins; assay type: functional, organism-based; design: dose 30 mg/kg; method in brief: as §1
Mus musculus [30] = experiment: Anxiolytic activity against OF1 mouse assessed as increase in number of crossings of photocell activity meter at 10 mg/kg, ip administered 1 hr before testing measured for 3 mins; conditions: route intraperitoneal
Mus musculus [31] = experiment: Anticonvulsant activity against magnesium deprivation mediated audiogenic seizure in OF1 mouse assessed as duration of cunvulsions at 6 mg/kg, ip; assay type: functional; conditions: route intraperitoneal
Mus musculus [32] = experiment: Anticonvulsant activity in Swiss mouse assessed as inhibition of maximal electroshock-induced seizures at 300 mg/kg, ip after 4 hrs; assay type: functional, organism-based; design: dose 300 mg/kg; method in brief: as §2
Mus musculus [33] = experiment: Anxiolytic activity against OF1 mouse assessed as increase in number of crossings of photocell activity meter at 5 mg/kg, ip administered 1 hr before testing measured for 3 mins; conditions: route intraperitoneal
Mus musculus [34] = experiment: Anxiolytic activity against OF1 mouse assessed as increase in number of crossings of photocell activity meter at 30 mg/kg, ip administered 1 hr before testing measured for 3 mins; conditions: route intraperitoneal
Mus musculus [35] = experiment: Anticonvulsant activity in Swiss mouse assessed as inhibition of ScPTZ-induced seizures at 30 mg/kg, ip after 30 mins; assay type: functional, organism-based; design: dose 30 mg/kg; method in brief: as §1

Row | SMILES | inhibition [1] [%] | Activity (Mus musculus [2]) | Activity (Mus musculus [4]) | Activity (Mus musculus [5]) [%] | Activity (Mus musculus [7]) | Activity (Mus musculus [8]) [%] | Activity (Mus musculus [10]) | Activity (Mus musculus [11]) | Activity (Mus musculus [12]) [%] | Activity (Mus musculus [15]) | Activity (Mus musculus [19]) | Activity (Mus musculus [20]) [%] | Activity (Mus musculus [21]) | Activity (Mus musculus [22]) | Activity (Mus musculus [23]) | Activity (Mus musculus [24]) | Activity (Mus musculus [28]) [%] | Activity (Mus musculus [29]) | Activity (Mus musculus [32]) | Activity (Mus musculus [35]) | further results
1 | N=C(N)c1ccc(N)cc1 | < 5 | – | – | – | – | – | – | – | – | – | – | – | – | – | – | – | – | – | – | – | –
2 | N=C(N)c1ccc(NCCNc2ccc(C(=N)N)cc2)cc1 | 36.3 | inactive | inactive | 75 | 25% | 50 | inactive | inactive | 25 | Non-toxic | Non-toxic | 75 | inactive | inactive | inactive | inactive | 75 | inactive | inactive | inactive | Time (Mus musculus [3]): 4.75 s; Activity (Mus musculus [6]): 75%; Activity (Mus musculus [9]): 31.17%; Activity (Mus musculus [13]): 69%; Activity (Mus musculus [14]): 49%; Activity (Mus musculus [16]): 75%; Time (Mus musculus [17]): 50.3 s; Activity (Mus musculus [18]): 70.33%; pIC50 (Glutamate NMDA receptor): 5.85; T (Mus musculus [25]): 35.7 °C; ED50 (Mus musculus [26]): 6 mg/kg; Activity (Mus musculus [27]): >10%; Activity (Mus musculus [30]): 90.5; Time (Mus musculus [31]): 1.4 s; Activity (Mus musculus [33]): 103.3; Activity (Mus musculus [34]): 13.3
3 | CN(CCN(C)c1ccc(C(=N)N)cc1)c1ccc(C(=N)N)cc1 | 51 | inactive | inactive | 75 | Non-toxic | 50 | inactive | inactive | 25 | Non-toxic | Non-toxic | 75 | inactive | inactive | inactive | inactive | 25 | inactive | inactive | inactive | –
4 | CN(CCNc1ccc(C(=N)N)cc1)c1ccc(C(=N)N)cc1.Cl.Cl | 17.5 | inactive | – | – | – | – | – | inactive | 75 | Non-toxic | Non-toxic | 75 | inactive | inactive | inactive | inactive | – | inactive | – | inactive | –
5 | CCN(CCNc1ccc(C(=N)N)cc1)c1ccc(C(=N)N)cc1.Cl.Cl | 28.8 | inactive | – | – | – | – | – | – | 75 | Non-toxic | – | 75 | – | inactive | – | – | – | inactive | – | – | –

From ChEMBL document CHEMBL1177884, “1,2-ethane bis-1-amino-4-benzamidine is active against several brain insult and seizure challenges through anti-NMDA mechanisms targeting the 3H-TCP binding site and antioxidant action” (Eur J Med Chem, 2010)
